XBP1 UPR activ: activators of adaptive arm of unfolded protein response (XBP1); AID 463104; 330,000 compounds, 0.33% hits; activation, % at 20 µM; CHO-XBP1 luciferase reporter, IRE1-XBP1 UPR activation, luminescence; percent of tunicamycin response, DMSO as zero;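 active means versus positive control, 20 µM dose yields 30% or more activation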
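Material: CHO-XBP1 cells stably carrying IRE1-XBP1-driven luciferase reporter / Amount: 1000 cells per well / Compound: 20 µM, 1% DMSO / Times: 6 h treatment, 37 °C / Detection: luciferase luminescence / Measure: % activation of reporter signal versus tunicamycin and DMSO controls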
MC4R antagonist: blocks human MC4R cAMP signaling. P32245. MC4R-expressing cells, MTII-stimulated cAMP, LANCE TR-FRET. inhibition, % at 6.5 µM. 360,000 compounds, 0.48% hits. AID 540295;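 active means inhibition above its plate's cutoff, the mean of tested wells on that plate plus 3 SD, cut at about 29% in these data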
Target sequence (P32245 whole entry, looked up): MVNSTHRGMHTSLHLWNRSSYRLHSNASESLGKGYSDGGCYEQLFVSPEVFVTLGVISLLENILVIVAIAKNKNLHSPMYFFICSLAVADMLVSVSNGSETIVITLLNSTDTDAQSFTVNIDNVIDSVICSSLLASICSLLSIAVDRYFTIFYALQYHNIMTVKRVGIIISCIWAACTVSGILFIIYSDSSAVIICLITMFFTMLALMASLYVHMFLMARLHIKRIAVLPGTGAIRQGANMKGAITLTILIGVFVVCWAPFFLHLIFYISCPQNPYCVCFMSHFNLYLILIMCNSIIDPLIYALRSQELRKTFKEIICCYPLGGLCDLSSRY
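Material – human MC4R-expressing U2OS cells · Repeats – no replicates · Detection – TR-FRET with Eu-cAMP and labeled anti-cAMP, 671 nm · Times – compound 30 min, challenge 1 h, detection 1 h · Compound – single nominal compound dose of 6.5 µM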
MC4R barr agon: agonists of human melanocortin 4 receptor (MC4R) beta-arrestin; U2OS MC4R beta-arrestin complementation, luminescence; percent of melanotan II response, DMSO zero; P32245; 360,000 compounds, 0.98% hits; activation, % at 8.9 µM;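 active means activation above a per-plate cutoff, the mean activation of sample wells on that plate plus 3 SD, cut at about 8% in these data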
CHOP UPR activ: apoptotic UPR (CHOP) activation | CHO-CHOP luciferase reporter, luminescence; percent of tunicamycin response over DMSO baseline | 330,000 compounds, 0.34% hits | activation, % at 10 µM | AID 449763;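 active means at 10 µM dose, activation of 40% or more, normalized to positive control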
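Assay system: CHO-CHOP cells, stable luciferase reporter of PERK-eIF2a-CHOP signalling / Buffer or medium: F12 plus 10% serum / Compound dosing: one dose, 10 µM in 0.5% DMSO / Times: 6 h compound treatment, 37 °C / Technique: luciferase luminescence / Read-out: % reporter activation, DMSO baseline versus tunicamycin full activation / Benchmarks: tunicamycin and DMSO controls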
Bfl-1 A1 inh: inhibitors of the anti-apoptotic protein A1, read as caspase activation; caspase activation, % (test concentration not listed); AID 2462; MEF A1-2A-BIM cells, Caspase-Glo 3/7 luminescence, 3 h; percent of clofoctol response, vehicle zero; 330,000 compounds, 0.066% hits;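 active means over half of replicate activation scores above 10%, or exactly half above 10 with the replicate mean above 10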
MC4R barr conf: human MC4R beta-arrestin agonism confirmation; shares compounds with MC4R barr agon; U2OS MC4R beta-arrestin recruitment, luminescence; scaled DMSO 0%, Melanotan II 100%; activation, % at 8.9 µM; 2,400 compounds, 31% hits; AID 602192;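 active means mean activation across replicates above the hit cutoff set in the earlier primary screen, cut at about 8% in these data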
MOR DOR agonist: OPRM1-OPRD1 heterodimer agonism counter-screen; shares compounds with MC4R barr agon; U2OS PathHunter beta-arrestin, beta-gal luminescence; percent of deltorphin B response, DMSO zero; activation, % at 9.2 µM; 2,400 compounds, 5.8% hits;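 active means mean activation across replicates exceeds the hit threshold derived in the earlier primary screen, cut at about 18% in these data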
Large screens that a line does not name were inactive (follow-up assays come after a bar, where shown). An excerpt weighted towards active compounds, which were near 2% of everything screened.

O=c1c(Cl)c(N/N=C/c2ccc(Br)cc2)cnn1-c1ccccc1	MC4R barr agon 16 | MC4R barr conf 12 | MOR DOR agonist inactive
CC1CCN(S(=O)(=O)c2ccc(NC(=O)Cn3nnc(-c4ccccc4F)n3)cc2)CC1	MC4R barr agon 12 | MC4R barr conf 15 | MOR DOR agonist inactive
O=C(CSc1nc2ccccc2s1)CSc1nc2ccccc2s1	MC4R barr agon 15 | MC4R barr conf inactive | MOR DOR agonist inactive
Cc1cc(C)c2c(CN3CCCCC3)cc(=O)oc2c1	none
COc1ccc(NC(=O)C2(C)Cc3c(-c4ccc(N(C)C)cc4)ccnc3O2)cn1 (centres undefined)	none (no result: XBP1 UPR activ, CHOP UPR activ, Bfl-1 A1 inh)
COc1ccc(Cl)cc1NC(=O)COC(=O)c1c(-c2ccccc2)noc1C	none
Cc1ccc(S(=O)(=O)N2CCN(S(=O)(=O)N3CCCCC3)CC2)cc1C	none
CC(=O)c1ccc(Nc2nc(CN)cs2)cc1	none (no result: XBP1 UPR activ, CHOP UPR activ, Bfl-1 A1 inh)
COc1ccc(NC(=O)COC(=O)CNS(=O)(=O)c2ccc(C)cc2)c(OC)c1	none
COc1cccc(CN(C)CCCn2cnc(C(=O)Nc3ccc(C)c(C)c3)n2)c1	none (no result: XBP1 UPR activ, CHOP UPR activ, Bfl-1 A1 inh)
CCc1nc2c(OCc3ccc(OC(F)F)cc3)cccn2c1N(C)C(=O)c1ccc(OC)cc1	none (no result: XBP1 UPR activ, CHOP UPR activ, Bfl-1 A1 inh)
COc1cc2c(cc1NC(=O)Nc1ccc(C)cc1)oc1ccccc12	none
Cc1nc2c(OCc3ccc(OC(F)F)cc3)cccn2c1N(C)C(=O)CCC1CCCC1	none (no result: XBP1 UPR activ, CHOP UPR activ, Bfl-1 A1 inh)
N#Cc1c(N)c(C#N)c(-c2ccc3c(c2)OCO3)c2c1CCCC2	MC4R barr agon 10 | MC4R barr conf inactive | MOR DOR agonist inactive
Cc1nc(C(F)(F)F)ccc1C(=O)N1CCC1(C)C(=O)NS(=O)(=O)c1ccc2ccccc2c1 (centres undefined)	none (no result: XBP1 UPR activ, CHOP UPR activ, Bfl-1 A1 inh)
Cc1cccc(C(=O)Nc2sc3c(c2C#N)CCCCC3)c1	MC4R barr agon 17 | MC4R barr conf inactive | MOR DOR agonist inactive
COc1cc(/C=C/C(=O)OCC(=O)Nc2cc(C(F)(F)F)ccc2N2CCOCC2)ccc1O	MC4R barr agon 24 | MC4R barr conf inactive | MOR DOR agonist inactive
CCN(CC)c1nc(OCCNC(=O)Nc2ccccc2)nc(N(CC)CC)n1	MC4R barr agon 13 | MC4R barr conf inactive | MOR DOR agonist inactive
O=C(CSc1ccc(F)cc1)Nc1ccc(C2SCCS2)cc1	MC4R barr agon 10 | MC4R barr conf inactive | MOR DOR agonist inactive
CCCCNC(=O)C1(C)CCN1C(=O)c1cc(C)n(C(C)(C)C)n1 (centres undefined)	none (no result: XBP1 UPR activ, CHOP UPR activ, Bfl-1 A1 inh)
CC1=C(SCCC#N)S/C(=C2\SC(C)=C(SCCC#N)S2)S1	MC4R barr agon 19 | MC4R barr conf inactive | MOR DOR agonist inactive
Nc1nc(Cl)nc(N(c2ccccc2)c2ccccc2)n1	none
COc1ccc(C(=O)N2CCN(c3nc4cc(C)cc(C)c4cc3C#N)CC2)cc1	none (no result: XBP1 UPR activ, CHOP UPR activ, Bfl-1 A1 inh)
COc1ccc(NC(=S)N/N=C/c2cccn2Cc2ccccc2F)cc1	MC4R barr agon 10 | MC4R barr conf inactive | MOR DOR agonist inactive
COc1cccc(C(=O)NCc2ccc(-c3nc4ccccc4s3)cc2)c1	MC4R barr agon 30 | MC4R barr conf inactive | MOR DOR agonist inactive
O=C1N/C(=N\N=C\c2cccs2)SC1Cc1ccc(Cl)cc1 (centres undefined)	MC4R barr agon 15 | MC4R barr conf inactive | MOR DOR agonist inactive
C=CCn1c(-c2ccccc2)cc(SC)c(C#N)c1=O	MC4R barr agon 12 | MC4R barr conf inactive | MOR DOR agonist inactive
Cc1ccccc1-c1cnc(C(O)c2ccc(F)c(F)c2)[nH]1 (centres undefined)	none (no result: XBP1 UPR activ, CHOP UPR activ, Bfl-1 A1 inh)
Oc1ccccc1/C=N/NC(=S)NC1CC2CCC1C2 (centres undefined)	MC4R barr agon 12 | MC4R barr conf inactive | MOR DOR agonist inactive
CC(C)c1c(C(=O)N/N=C/c2ccc(OCc3ccccc3)cc2)nnn1-c1nonc1N	MC4R barr agon 14 | MC4R barr conf inactive | MOR DOR agonist inactive
O=C(Nc1nnc(SCc2ccccc2)s1)c1cc2c(s1)CCCC2	MC4R barr agon 20 | MC4R barr conf 8.3 | MOR DOR agonist inactive
C[C@H](NC(=O)C1CCN(C(=O)[C@@H]2CCCN2C(=O)OC(C)(C)C)CC1)C(=O)NCc1ccc(F)cc1	none (no result: XBP1 UPR activ, CHOP UPR activ, Bfl-1 A1 inh)
CC(=O)c1sc(N/N=C/c2cccc([N+](=O)[O-])c2)nc1C	none
Cc1cc(OCCN2CCC(Cc3ccccc3)CC2)ccc1[N+](=O)[O-]	MC4R barr agon 14 | MC4R barr conf inactive | MOR DOR agonist inactive
CCOc1ccccc1NC(=O)Nc1ccc2c(c1)OCO2	none
Nc1nc(CCl)nc(N(c2ccccc2)c2ccccc2)n1	MC4R barr agon 18 | MC4R barr conf 13 | MOR DOR agonist 31
O=C(Nc1ccc(F)cc1F)c1csc(-c2ccncc2)n1	none
O[C@@H]1CN(Cc2cccs2)[C@@H](c2ccccc2)C[C@H]1n1cc(C2CC2)nn1	none (no result: XBP1 UPR activ, CHOP UPR activ, Bfl-1 A1 inh)
COc1ccc(-c2csc(NC(=O)c3nc(-c4ccccc4)oc3C)n2)cc1	MC4R barr agon 12 | MC4R barr conf inactive | MOR DOR agonist inactive
CCCCCCCOC(=O)C[N+](C)(C)CCOC1CC2CCC1(C)C2(C)C (centres undefined)	MC4R barr agon 12 (no result: XBP1 UPR activ, CHOP UPR activ, Bfl-1 A1 inh) | MC4R barr conf 18 | MOR DOR agonist inactive
CCN(C(=O)c1cc2c(=O)[nH]c3ccc(C)cc3c2s1)c1ccc(F)cc1	MC4R barr agon 12 | MC4R barr conf inactive | MOR DOR agonist inactive
CC(C)[C@H](NC(=O)c1ccccc1F)C(=O)Nc1ccc(F)c(F)c1	none
COc1c(C(O)CC(C)C)ccc2c1C(=O)OCc1cc(C)cc(O)c1O2 (centres undefined)	none
Cc1nc(NC(=O)/C=C/c2ccccc2)sc1C(=O)Nc1cccc(Cl)c1	MC4R barr agon 12 | MC4R barr conf inactive | MOR DOR agonist inactive
O=C(CNC(=S)NC(=O)c1cccs1)c1ccccc1	none
COc1cc2c(cc1OC)C(CNC(=O)C=Cc1ccccc1)C2 (centres undefined)	none (no result: XBP1 UPR activ, CHOP UPR activ, Bfl-1 A1 inh)
Cn1c(SCC(=O)Nc2ccc3[nH]c(=O)[nH]c3c2)nnc1-c1ccccc1	none
Cc1ccc(/C=C/C(=O)Nc2nnc(SCc3ccc(C#N)cc3)s2)o1	MC4R barr agon 51 | MC4R barr conf inactive | MOR DOR agonist inactive
